Source: ChEMBL document CHEMBL4837245, “Discovery of VU6028418: A Highly Selective and Orally Bioavailable M4 Muscarinic Acetylcholine Receptor Antagonist” (ACS Med Chem Lett, 2021)
Values after ≈ are worked out from the molar mass of the structure shown.

Legend:
[1] = biological target: T1, CYP3A4 (Homo sapiens, UniProt P08684); test: Inhibition of CYP3A4 in human liver microsomes using midazolam as substrate preincubated for 15 mins followed by NADPH addition and measured after 8 mins by LC-MS/MS analysis; assay type: ADME; details: human, liver microsomes, probe midazolam; time 23 min; read-out: INH
T1 sequence (P08684 whole entry): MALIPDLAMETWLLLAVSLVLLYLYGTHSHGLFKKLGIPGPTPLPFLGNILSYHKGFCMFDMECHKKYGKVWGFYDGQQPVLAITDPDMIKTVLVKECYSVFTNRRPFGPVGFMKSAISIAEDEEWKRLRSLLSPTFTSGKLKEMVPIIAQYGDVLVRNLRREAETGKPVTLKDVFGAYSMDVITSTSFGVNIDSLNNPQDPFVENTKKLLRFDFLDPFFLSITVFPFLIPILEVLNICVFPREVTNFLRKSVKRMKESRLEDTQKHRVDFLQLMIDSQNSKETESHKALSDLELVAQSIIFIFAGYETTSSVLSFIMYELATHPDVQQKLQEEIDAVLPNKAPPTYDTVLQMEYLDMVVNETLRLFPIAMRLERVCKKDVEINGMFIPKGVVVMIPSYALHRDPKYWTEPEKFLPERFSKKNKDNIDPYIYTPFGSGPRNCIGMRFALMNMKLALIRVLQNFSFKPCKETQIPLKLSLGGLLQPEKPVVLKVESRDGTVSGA
How it was run: (§1)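 Cocktail CYP450 inhibition assay run in human liver microsomes.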

[2] = Antagonist activity at human muscarinic acetylcholine M4 receptor expressed in CHO cells assessed as inhibition of acetylcholine-induced calcium mobilization relative to control; assay type: cell-based; set-up: concentration or dose not given beside the values; details: concentration not given here
How it was run: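 CHO cells stably transfected with human M4 were pretreated with the compound, then stimulated with an EC80 concentration of acetylcholine. The response was read as calcium mobilization, and IC50 was derived from the concentration-response. Each experiment was run in triplicate.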

[3] = biological target: T1, CYP3A4; test: Induction of CYP3A4 in human hepatocytes; assay type: ADME, cell-based, Hepatocyte
[4] = biological target: Sigma non-opioid intracellular receptor 1 (Homo sapiens, UniProt Q99720); test: Inhibition of human sigma1 receptor at 10 uM relative to control
Sequence of Sigma non-opioid intracellular receptor 1 (Q99720 whole entry): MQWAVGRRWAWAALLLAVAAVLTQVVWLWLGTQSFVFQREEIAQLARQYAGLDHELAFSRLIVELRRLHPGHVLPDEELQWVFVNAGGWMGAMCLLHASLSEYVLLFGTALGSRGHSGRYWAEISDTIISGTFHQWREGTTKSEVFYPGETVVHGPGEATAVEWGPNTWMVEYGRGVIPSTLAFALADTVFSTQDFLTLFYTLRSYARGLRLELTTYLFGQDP

[5] = Volume of distribution at steady state in CD-1 mouse at 1.0 mg/kg, iv measured upto 24 hrs by LC-MS/MS analysis; assay type: ADME, organism-based; details: in vivo, read-out: Vdss
How it was run: (§2)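 Pharmacokinetics in Sprague-Dawley rat, CD-1 mouse and beagle dog. Intravenous dose was 1 mg/kg in each species. Oral doses were given as a suspension: 10 mg/kg in rat, 3 mg/kg in mouse and dog. Each parameter is the mean of two to three animals.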

[6] = Tmax in Beagle dog at 3 mg/kg, po measured upto 24 hrs by LC-MS/MS analysis; assay type: ADME, organism-based, Canis lupus familiaris; details: in vivo; how it was run: as §2
[7] = Kinetic solubility of compound at pH 6.8; assay type: physicochemical; details: buffer, read-out: Kinetic_solubility
How it was run: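 Kinetic solubility measured at pH 6.8.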

[8] = biological target: T2, CYP1A2 (Homo sapiens, UniProt P05177); test: Induction of CYP1A2 in human hepatocytes; assay type: ADME, cell-based, Hepatocyte
T2 sequence (P05177 whole entry): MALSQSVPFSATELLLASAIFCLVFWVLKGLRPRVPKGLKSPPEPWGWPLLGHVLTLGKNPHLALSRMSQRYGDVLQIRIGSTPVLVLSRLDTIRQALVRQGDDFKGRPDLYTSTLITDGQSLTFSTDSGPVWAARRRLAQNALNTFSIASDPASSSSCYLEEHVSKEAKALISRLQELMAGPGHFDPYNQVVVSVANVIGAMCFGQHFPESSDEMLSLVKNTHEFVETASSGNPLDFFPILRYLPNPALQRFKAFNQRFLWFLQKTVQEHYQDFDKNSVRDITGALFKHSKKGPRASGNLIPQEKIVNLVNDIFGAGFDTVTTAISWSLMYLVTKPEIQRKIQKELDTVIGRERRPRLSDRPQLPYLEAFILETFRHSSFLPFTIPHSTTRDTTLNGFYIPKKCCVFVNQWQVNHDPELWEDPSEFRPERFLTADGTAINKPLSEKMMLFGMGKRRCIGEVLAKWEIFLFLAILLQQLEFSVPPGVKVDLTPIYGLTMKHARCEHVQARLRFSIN

[9] = Tmax in Sprague-Dawley rat at 10 mg/kg, po measured upto 24 hrs by LC-MS/MS analysis; assay type: ADME, organism-based; details: in vivo; how it was run: as §2
[10] = Volume of distribution at steady state in Beagle dog at 1.0 mg/kg, iv measured upto 24 hrs by LC-MS/MS analysis; assay type: ADME, organism-based, Canis lupus familiaris; details: in vivo, read-out: Vdss; how it was run: as §2
[11] = biological target: T2, CYP1A2; test: Inhibition of CYP1A2 in human liver microsomes using phenacetin as substrate preincubated for 15 mins followed by NADPH addition and measured after 8 mins by LC-MS/MS analysis; assay type: ADME; details: human, liver microsomes, probe phenacetin; time 23 min; read-out: INH; how it was run: as §1
[12] = tested on: Rattus norvegicus; test: Effect on haloperidol-induced catalepsy in rat assessed as reduction in mean latency to withdraw at 0.3 mg/kg, po (reference value: 43.4 +/- 4.3 sec); assay type: functional
How it was run: (§3)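 Rat haloperidol-induced catalepsy model with oral test dosing at 0.3, 1 and 3 mg/kg alongside vehicle-treated controls. Read-out is latency to withdraw, also expressed as % reversal of catalepsy. Groups compared by ANOVA.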

[13] = Cmax in Sprague-Dawley rat at 10 mg/kg, po measured upto 24 hrs by LC-MS/MS analysis; assay type: ADME, organism-based; set-up: route oral, dose 10 mg/kg, time <=24; details: in vivo
How it was run: (§4)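 Single iv and oral (suspension) dosing; iv/po doses 1/10 mg/kg in SD rat, 1/3 mg/kg in CD-1 mouse and beagle dog. Plasma PK parameters are means from two to three animals per species.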

[14] = tested on: Rattus norvegicus; test: Reversal of haloperidol-induced catalepsy in po dosed rat; assay type: functional, organism-based; how it was run: as §3
[15] = biological target: CYP2D6 (Homo sapiens, UniProt P10635); test: Inhibition of CYP2D6 in human liver microsomes using dextromethorphan as substrate preincubated for 15 mins followed by NADPH addition and measured after 8 mins by LC-MS/MS analysis; assay type: ADME; details: human, liver microsomes, probe dextromethorphan; time 23 min; read-out: INH; how it was run: as §1
Sequence of CYP2D6 (P10635 whole entry): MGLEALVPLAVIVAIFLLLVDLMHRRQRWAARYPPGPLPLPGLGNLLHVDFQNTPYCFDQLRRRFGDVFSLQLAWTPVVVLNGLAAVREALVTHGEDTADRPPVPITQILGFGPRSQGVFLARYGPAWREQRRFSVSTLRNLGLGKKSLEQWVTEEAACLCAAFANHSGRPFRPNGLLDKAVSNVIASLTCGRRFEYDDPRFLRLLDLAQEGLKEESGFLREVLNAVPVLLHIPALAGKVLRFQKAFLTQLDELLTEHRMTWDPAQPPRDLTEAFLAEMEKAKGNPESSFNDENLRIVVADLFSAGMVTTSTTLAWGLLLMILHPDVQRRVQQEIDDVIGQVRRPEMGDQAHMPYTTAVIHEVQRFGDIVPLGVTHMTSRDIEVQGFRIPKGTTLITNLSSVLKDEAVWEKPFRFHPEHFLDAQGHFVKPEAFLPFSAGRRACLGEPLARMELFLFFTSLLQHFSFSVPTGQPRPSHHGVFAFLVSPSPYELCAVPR

[16] = Clearance in Sprague-Dawley rat plasma at 1.0 mg/kg, iv measured upto 24 hrs by LC-MS/MS analysis; assay type: ADME, organism-based; how it was run: as §4
[17] = Ratio of drug concentration in brain to plasma of Sprague-Dawley rat at 1 mg/kg, iv; assay type: ADME, organism-based
[18] = Oral bioavailability in Sprague-Dawley rat at 10 mg/kg measured upto 24 hrs by LC-MS/MS analysis; assay type: ADME, organism-based; details: in vivo; how it was run: as §4
[19] = biological target: Cytochrome P450 2C19 (Homo sapiens, UniProt P33261); test: Time dependent inhibition of CYP2C19 (unknown origin); assay type: ADME
Sequence of Cytochrome P450 2C19 (P33261 whole entry): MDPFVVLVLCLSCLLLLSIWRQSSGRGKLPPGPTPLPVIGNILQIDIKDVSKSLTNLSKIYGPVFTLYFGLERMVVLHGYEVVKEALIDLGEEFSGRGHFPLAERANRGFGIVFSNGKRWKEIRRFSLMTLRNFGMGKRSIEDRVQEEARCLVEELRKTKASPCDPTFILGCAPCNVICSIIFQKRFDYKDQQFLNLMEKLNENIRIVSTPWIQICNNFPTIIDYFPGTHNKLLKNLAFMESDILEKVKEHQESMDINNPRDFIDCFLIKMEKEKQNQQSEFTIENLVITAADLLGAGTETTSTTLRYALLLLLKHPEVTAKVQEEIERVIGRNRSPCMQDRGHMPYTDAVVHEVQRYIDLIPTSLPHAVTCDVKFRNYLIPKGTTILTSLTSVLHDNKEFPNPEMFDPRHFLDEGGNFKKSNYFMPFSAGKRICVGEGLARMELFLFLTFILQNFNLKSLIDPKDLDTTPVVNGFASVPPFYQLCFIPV

[20] = tested on: Rattus norvegicus; test: Effect on haloperidol-induced catalepsy in rat assessed as reduction in mean latency to withdraw at 3 mg/kg, po (reference value: 43.4 +/- 4.3 sec); assay type: functional; how it was run: as §3
[21] = biological target: CYP2B6 (Homo sapiens, UniProt P20813); test: Induction of CYP2B6 in human hepatocytes relative to control; assay type: ADME, cell-based, Hepatocyte
Sequence of CYP2B6 (P20813 whole entry): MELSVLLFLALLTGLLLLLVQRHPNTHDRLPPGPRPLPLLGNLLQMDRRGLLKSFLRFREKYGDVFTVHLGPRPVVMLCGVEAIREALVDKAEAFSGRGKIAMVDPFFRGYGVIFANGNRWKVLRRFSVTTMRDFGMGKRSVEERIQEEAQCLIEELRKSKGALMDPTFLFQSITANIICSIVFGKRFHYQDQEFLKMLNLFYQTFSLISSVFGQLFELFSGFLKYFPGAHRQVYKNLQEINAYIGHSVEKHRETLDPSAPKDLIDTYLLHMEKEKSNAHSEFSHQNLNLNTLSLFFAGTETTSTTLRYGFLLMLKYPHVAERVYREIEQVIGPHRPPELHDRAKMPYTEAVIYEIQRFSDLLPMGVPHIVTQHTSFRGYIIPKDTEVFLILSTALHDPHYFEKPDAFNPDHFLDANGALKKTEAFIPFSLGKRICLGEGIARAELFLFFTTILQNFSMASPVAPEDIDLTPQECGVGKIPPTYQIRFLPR

[22] = Oral bioavailability in CD-1 mouse at 3 mg/kg measured upto 24 hrs by LC-MS/MS analysis; assay type: ADME, organism-based; details: in vivo; how it was run: as §4
[23] = biological target: T3, Muscarinic acetylcholine receptor M2 (Homo sapiens, UniProt P08172); test: Antagonist activity at human muscarinic M2 receptor expressed in CHO cells co-expressing Gqi5 assessed as inhibition of acetylcholine-induced calcium mobilization; assay type: functional, cell-based
T3 sequence (P08172 whole entry): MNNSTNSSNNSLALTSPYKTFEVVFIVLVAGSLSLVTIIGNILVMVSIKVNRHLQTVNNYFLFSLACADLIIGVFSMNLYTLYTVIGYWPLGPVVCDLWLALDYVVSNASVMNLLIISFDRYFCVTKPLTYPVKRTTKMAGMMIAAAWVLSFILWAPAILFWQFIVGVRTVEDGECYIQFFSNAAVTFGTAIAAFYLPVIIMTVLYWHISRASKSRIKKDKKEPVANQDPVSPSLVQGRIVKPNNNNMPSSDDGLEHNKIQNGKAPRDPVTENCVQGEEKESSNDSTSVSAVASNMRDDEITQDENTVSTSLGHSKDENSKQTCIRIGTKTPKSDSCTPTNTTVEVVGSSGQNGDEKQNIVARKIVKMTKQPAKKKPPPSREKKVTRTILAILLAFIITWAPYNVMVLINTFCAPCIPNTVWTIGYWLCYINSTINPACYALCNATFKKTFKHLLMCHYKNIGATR
How it was run: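 CHO cells stably transfected with the given human mAChR subtype. Compound added before an EC80 concentration of acetylcholine; antagonism read as calcium mobilization. One independent determination in triplicate.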

Fc1cc(F)c(F)c(-c2ccc(N[C@H]3C[C@@H]4CN(CC5CCOCC5)C[C@@H]4C3)nn2)c1
IC50 at 8 min [1]: > 30 µM | inhibition [2]: 3% | inhibition ([2]; tested as the 2H-labelled form): 3% | EC50 [3]: 1.9 µM | inhibition [4]: 101% | Vd [5]: 10.6 L/kg | Tmax [6]: 17 h | solubility kinetic [7]: 85.1 µM (≈ 36.8 µg/mL) | EC50 [8]: 1.9 µM | Tmax [9]: 1.5 h | Vd [10]: 8.5 L/kg | IC50 at 8 min [11]: > 30 µM | Activity [12]: 32 s | Cmax [13]: 17000 ng/mL | Activity [14]: Dose-Dependent Effect | IC50 at 8 min [15]: > 30 µM | clearance [16]: 6.1 mL/min/kg | Kp [17]: 6.4 | bioavailability [18]: ≥ 100% | IC50 [19]: > 100 µM | Activity [20]: 15.1 s | Emax [21]: 2.1% | bioavailability [22]: ≥ 100% | IC50 [23]: 3.5 µM
